The source of these data is ChEMBL document CHEMBL3259541, “Synthesis and biological evaluation of antimetastatic agents predicated upon dihydromotuporamine C and its carbocyclic derivatives” (J Med Chem, 2014).

Each structure is given as a SMILES string.

Series [1] in a line: Antimigratory activity against human L3.6PL cells assessed as cell migration inhibition at 0.6 uM after 48 hrs incubation by wound healing assay in presence of 250 uM aminoguanidine treated 24 hrs prior compound addition. The class given is functional.
Series [2] in a line: Antimigratory activity against human L3.6PL cells assessed as cell migration inhibition at 2 uM after 48 hrs incubation by wound healing assay in presence of 250 uM aminoguanidine treated 24 hrs prior compound addition. The class given is functional.
The test system of series [3] is CHO-MG. Put plainly: Cytotoxicity against polyamine transporter deficient CHO-MG cells assessed as cell growth after 48 hrs incubation by MTS assay in presence of 1 mM aminoguanidine. As to conditions: Cricetulus griseus. The class given is ADME, cell-based. In short, it runs like this: (§1)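 CHO and polyamine-transport-deficient CHO-MG* cells pretreated 24 h with 1 mM aminoguanidine, then exposed to compound for 48 h at 37 °C. Triplicate. IC50 taken as 50% growth inhibition. PTS selectivity expressed as the CHO-MG*/CHO IC50 ratio.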

Series [4] has as its system CHO. Put plainly: Cytotoxicity against CHO cells assessed as cell growth after 48 hrs incubation by MTS assay in presence of 1 mM aminoguanidine. Format: cell-based. As to conditions: Cricetulus griseus. The method in brief:
as §1

Series [5] has as its system polyamine transporter. In words: Selectivity ratio of IC50 for polyamine transporter deficient CHO-MG cells to IC50 for CHO cells by MTS assay. The class given is ADME, cell-based, Cricetulus griseus. As to conditions: chinese hamster, polyamine transporter deficient CHO-MG cells and CHO cells; read-out: Ratio IC50. The method in brief:
as §1

A short description of series [6]: Cytotoxicity against human L3.6PL cells assessed as inhibition of cell growth after 48 hrs incubation by MTS assay in presence of 250 uM aminoguanidine treated 24 hrs prior compound addition. As to conditions: for IC50: Homo sapiens, L3.6pl. Format: functional, cell-based. In short, it runs like this:
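L3.6pl cells pretreated 24 h with 250 μM aminoguanidine, then incubated with compound for 48 h at 37 °C. Triplicate. IC50 is the concentration giving 50% growth inhibition and IC5 the concentration giving 5% inhibition, both versus untreated control.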

A short description of series [7]: Antimigratory activity against human L3.6PL cells assessed as cell migration inhibition at 1 uM after 48 hrs incubation by wound healing assay in presence of 250 uM aminoguanidine treated 24 hrs prior compound addition. The class given is functional.
Series [8] deals with L3.6pl. Put plainly: Antimigratory activity against human L3.6PL cells assessed as cell migration inhibition after 48 hrs incubation by wound healing assay in presence of 250 uM aminoguanidine treated 24 hrs prior compound addition. Format: functional, cell-based.

With `Cl.NCCCNCCCNC1CCCCCCCCCCCCCC1`, the “inhibition (INH)” value in series [1] amounted to 19.3%; in series [2], 32.9%. The IC50 in series [3] came to 5.95 µM; in series [4], 2.84 µM; in series [6], 2.8 µM. Also, the selectivity ratio in series [5] is 2.1. For the same compound, the IC5 in series [6] was determined as 2 µM.

`Cl.NCCCCNCCCCN1CCCCCCCCCCCCCC1`: the “inhibition (INH)” value in series [1] was determined as 16.7%; in series [7], 29.6%. Moreover, the IC50 was determined as 4.67 µM in series [3], 4.38 µM in series [4] and 1.8 µM in series [6]. In series [5], the selectivity ratio stood at 1. Further, the IC5 in series [6] was determined as 1 µM.

As for `Cl.NCCCCNCCCCNC1CCCCCCCCCCCCCC1`, the results for the IC50 in series [3], in series [4] and in series [6] were 5.18 µM, 4.53 µM and 2.8 µM, respectively. The selectivity ratio in series [5] was 1. Also, the IC5 in series [6] was 2 µM.

Consider `Cl.NCCCCNCCCCNCC1CCCCCCCCCCCCCC1`, for which the 50% inhibitory concentration (IC50) was 45.5 µM in series [3], 47.8 µM in series [4] and 48.7 µM in series [6]. Further, the selectivity ratio in series [5] is 1. The IC5 in series [6] is 40 µM. For the same compound, in series [8], the inhibition result is “Dose-dependent effect”.
